Data reported in ChEMBL document CHEMBL1139875, “Discovery of 4-aminobutyric acid derivatives possessing anticonvulsant and antinociceptive activities: a hybrid pharmacophore approach” (2007).
The source made the active and inactive calls. No cut-off for these calls is given here.

Tests used:
Mus musculus [1] = assay: Anticonvulsant activity in Swiss Albino mouse at 300 mg/kg, ip after 0.5 hr by MES test; format: functional, organism-based; set-up: dose 300 mg/kg
In short: (§1)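 Mice (Swiss, 20-25 g) given i.p. doses of 30, 100 and 300 mg/kg under ADD program protocols, three per group, examined at 0.5 and 4 h in MES, scPTZ, scSTY or scPIC seizure tests. Value is the minimum dose protecting half or more of the mice.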

Mus musculus [2] = assay: Anticonvulsant activity in Swiss Albino mouse at 300 mg/kg, ip after 4 hrs by MES test; format: functional, organism-based; set-up: dose 300 mg/kg; in short: as §1
Mus musculus [3] = assay: Anticonvulsant activity in Swiss Albino mouse at 300 mg/kg, ip after 0.5 hr by scPTZ test; format: functional, organism-based; set-up: dose 300 mg/kg; in short: as §1
Mus musculus [4] = assay: Anticonvulsant activity in Swiss Albino mouse at 100 mg/kg, ip after 0.5 hr by scSTY test; format: functional, organism-based; set-up: dose 100 mg/kg; in short: as §1
Mus musculus [5] = assay: Anticonvulsant activity in Swiss Albino mouse at 300 mg/kg, ip after 4 hrs by scSTY test; format: functional, organism-based; set-up: dose 300 mg/kg; in short: as §1
Mus musculus [6] = assay: Anticonvulsant activity in Swiss Albino mouse at 300 mg/kg, ip after 0.5 hr by scPIC test; format: functional, organism-based; set-up: dose 300 mg/kg; in short: as §1
Mus musculus [7] = assay: Anticonvulsant activity in Swiss Albino mouse at 300 mg/kg, ip after 4 hrs by scPIC test; format: functional, organism-based; set-up: dose 300 mg/kg; in short: as §1
Mus musculus [8] = assay: Neurotoxicity in Swiss Albino mouse at 300 mg/kg, ip after 0.5 hr by rotarod test; format: functional, organism-based; set-up: dose 300 mg/kg
In short: (§2)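 Swiss mice (20-25 g) are trained on an accelerating rotorod (10 rpm, 3.2 cm rod), then injected i.p. at 30, 100 or 300 mg/kg, with three per group. Neurotoxicity means failure to keep equilibrium for at least 1 min in each of three trials, checked at 0.5 and 4 h. The value reported is the minimum dose affecting half or more of the mice.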

Mus musculus [9] = assay: Neurotoxicity in Swiss Albino mouse at 300 mg/kg, ip after 4 hrs by rotarod test; format: functional, organism-based; set-up: dose 300 mg/kg; in short: as §2
Mus musculus [10] = assay: Analgesic activity in Swiss Albino mouse assessed as number of acetic acid-induced writhing per 30 min after 100 mg/kg, ip; format: functional; details: route intraperitoneal
In short: (§3)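 Mice in groups of six dosed i.p. at 100 mg/kg, controls receiving 30% v/v PEG 400 in water. Writhing induced by i.p. 0.1 mL of 3% v/v acetic acid 1 h after drug. Writhes (abdominal stretch with at least one hind limb extended) counted over 30 min; % inhibition calculated. Mean ± SEM, Student's t test.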

Mus musculus [11] = assay: Analgesic activity in Swiss Albino mouse assessed as inhibition of acetic acid-induced writhing responses at 100 mg/kg, ip; format: functional; details: route intraperitoneal; in short: as §3
Rattus norvegicus [12] = assay: Effect on spontaneous pain in Sprague-Dawley rat CCI model assessed as duration of paw withdrawal at 100 mg/kg, ip after 0.5 hr; format: functional; details: route intraperitoneal
In short: (§4)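 CCI rats (n = 4) dosed 100 mg/kg i.p. (vehicle 30% v/v PEG 400 in water). After 10 min acclimatization in a cage 5 cm above ground, cumulative time the ipsilateral paw was held off the floor over 5 min recorded, excluding locomotion lifts. Mean ± SEM; ANOVA/Bonferroni versus predrug.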

Rattus norvegicus [13] = assay: Effect on spontaneous pain in Sprague-Dawley rat CCI model assessed as duration of paw withdrawal at 100 mg/kg, ip after 1 hr; format: functional; details: route intraperitoneal; in short: as §4
Rattus norvegicus [14] = assay: Effect on spontaneous pain in Sprague-Dawley rat CCI model assessed as duration of paw withdrawal at 100 mg/kg, ip after 1.5 hrs; format: functional; details: route intraperitoneal
In short: (§5)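 Unilateral CCI of sciatic nerve (Bennett and Xie) in Sprague-Dawley rats under i.p. pentobarbital sodium (65 mg/kg). Spontaneous pain is scored over 5 min after 10 min acclimatization, as cumulative time the ipsilateral paw is held off the floor. Paw lifts from locomotion or repositioning are excluded. Drug is given at 100 mg/kg i.p. with 30% v/v PEG 400 vehicle. Mean ± SEM, n = 4, compared with predrug by ANOVA/Bonferroni.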

Rattus norvegicus [15] = assay: Effect on spontaneous pain in Sprague-Dawley rat CCI model assessed as duration of paw withdrawal at 100 mg/kg, ip after 2 hrs; format: functional; details: route intraperitoneal; in short: as §5
Rattus norvegicus [16] = assay: Anti-dynamic allodynia effect in Sprague-Dawley rat SNL model assessed as latency to paw withdrawal 100 mg/kg, ip after 0.5 hr; format: functional; details: route intraperitoneal
In short: (§6)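 Left L5 spinal nerve ligation rats, tested preoperatively and 9 days postoperatively, then given 100 mg/kg i.p. (vehicle 30% v/v PEG 400 in water). After 10 min acclimatization, plantar surface of affected paw stroked mildly with a cotton-bud; paw lift response recorded. n = 4; retested 0.5-2.5 h post-dose.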

Rattus norvegicus [17] = assay: Anti-dynamic allodynia effect in Sprague-Dawley rat SNL model assessed as latency to paw withdrawal 100 mg/kg, ip after 1 hr; format: functional; details: route intraperitoneal; in short: as §6
Rattus norvegicus [18] = assay: Anti-dynamic allodynia effect in Sprague-Dawley rat SNL model assessed as latency to paw withdrawal 100 mg/kg, ip after 1.5 hrs; format: functional; details: route intraperitoneal; in short: as §6
Rattus norvegicus [19] = assay: Anti-dynamic allodynia effect in Sprague-Dawley rat SNL model assessed as latency to paw withdrawal 100 mg/kg, ip after 2 hrs; format: functional; details: route intraperitoneal; in short: as §6
Rattus norvegicus [20] = assay: Anti-dynamic allodynia effect in Sprague-Dawley rat SNL model assessed as latency to paw withdrawal 100 mg/kg, ip after 2.5 hrs; format: functional; details: route intraperitoneal; in short: as §6
Rattus norvegicus [21] = assay: Anti-cold allodynia effect in Sprague-Dawley rat SNL model assessed as duration of paw withdrawal 100 mg/kg, ip after 0.5 hr; format: functional; details: route intraperitoneal
In short: (§7)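 Left L5 spinal nerve ligation under pentobarbital (65 mg/kg i.p.). Allodynic rats dosed i.p. 100 mg/kg, vehicle 30% v/v PEG 400 in water. Acetone (100-200 µL) misted onto midplantar affected paw after 10 min acclimatization; paw withdrawal duration, mean of three samples at least 3 min apart; n = 4 rats.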

Rattus norvegicus [22] = assay: Anti-cold allodynia effect in Sprague-Dawley rat SNL model assessed as duration of paw withdrawal 100 mg/kg, ip after 1 hrs; format: functional; details: route intraperitoneal; in short: as §7
Rattus norvegicus [23] = assay: Anti-cold allodynia effect in Sprague-Dawley rat SNL model assessed as duration of paw withdrawal 100 mg/kg, ip after 1.5 hrs; format: functional; details: route intraperitoneal; in short: as §7
Rattus norvegicus [24] = assay: Anti-cold allodynia effect in Sprague-Dawley rat SNL model assessed as duration of paw withdrawal 100 mg/kg, ip after 2 hrs; format: functional; details: route intraperitoneal; in short: as §7
Rattus norvegicus [25] = assay: Anti-cold allodynia effect in Sprague-Dawley rat SNL model assessed as duration of paw withdrawal 100 mg/kg, ip after 2.5 hrs; format: functional; details: route intraperitoneal; in short: as §7
Rattus norvegicus [26] = assay: Effect on spontaneous pain in Sprague-Dawley rat CCI model assessed as duration of paw withdrawal at 100 mg/kg, ip after 2.5 hrs; format: functional; details: route intraperitoneal; in short: as §5
Rattus norvegicus [27] = assay: Antihyperalgesic effects in Sprague-Dawley rat SNL model assessed as duration of paw withdrawal at 100 mg/kg, ip after 0.5 hr, ip; format: functional; details: route intraperitoneal
In short: (§8)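 L5 SNL rats (n = 4), dosed 100 mg/kg i.p. (vehicle 30% v/v PEG 400 in water). Pin-prick to midplantar ipsilateral left hindpaw; withdrawal duration, mean of three responses; ≥2 s defined abnormal. Mean ± SEM; one-way ANOVA with Bonferroni versus predrug.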

Rattus norvegicus [28] = assay: Antihyperalgesic effects in Sprague-Dawley rat SNL model assessed as duration of paw withdrawal at 100 mg/kg, ip after 1 hr, ip; format: functional; details: route intraperitoneal; in short: as §8
Rattus norvegicus [29] = assay: Antihyperalgesic effects in Sprague-Dawley rat SNL model assessed as duration of paw withdrawal at 100 mg/kg, ip after 1.5 hrs, ip; format: functional; details: route intraperitoneal; in short: as §8
Rattus norvegicus [30] = assay: Antihyperalgesic effects in Sprague-Dawley rat SNL model assessed as duration of paw withdrawal at 100 mg/kg, ip after 2 hrs, ip; format: functional; details: route intraperitoneal; in short: as §8
Rattus norvegicus [31] = assay: Antihyperalgesic effects in Sprague-Dawley rat SNL model assessed as duration of paw withdrawal at 100 mg/kg, ip after 2.5 hrs, ip; format: functional; details: route intraperitoneal; in short: as §8
Rattus norvegicus [32] = organism: Rattus norvegicus; assay: Anti-dynamic allodynic effect in Sprague-Dawley rat CCI model assessed as latency to paw withdrawal after 0.5 hr; format: functional
In short: (§9)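 Rats with sciatic nerve chronic constriction injury (pentobarbital 65 mg/kg i.p. anaesthesia), baseline and day 9 testing, then drug per randomization table. After 10 min acclimatization, affected plantar surface stroked mildly with a cotton-bud; paw lift recorded. n = 4; retested 0.5-2.5 h post-dose.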

Rattus norvegicus [33] = organism: Rattus norvegicus; assay: Anti-dynamic allodynic effect in Sprague-Dawley rat CCI model assessed as latency to paw withdrawal after 1 hr; format: functional; in short: as §9
Rattus norvegicus [34] = organism: Rattus norvegicus; assay: Anti-dynamic allodynic effect in Sprague-Dawley rat CCI model assessed as latency to paw withdrawal after 1.5 hr; format: functional; in short: as §9
Rattus norvegicus [35] = organism: Rattus norvegicus; assay: Anti-dynamic allodynic effect in Sprague-Dawley rat CCI model assessed as latency to paw withdrawal after 2 hr; format: functional; in short: as §9
Rattus norvegicus [36] = organism: Rattus norvegicus; assay: Anti-dynamic allodynic effect in Sprague-Dawley rat CCI model assessed as latency to paw withdrawal after 2.5 hr; format: functional; in short: as §9

In the case of `C/C(=N\NC(=O)NCCCC(=O)O)c1ccccc1`, the Activity (Mus musculus [1]) is reported as “inactive”, the Activity (Mus musculus [2]) is reported as “inactive” and the Activity (Mus musculus [3]) is reported as “inactive”. The Activity (Mus musculus [4]) was “Active”, the Activity (Mus musculus [5]) was “Active” and the Activity (Mus musculus [6]) was “Active”. The Activity (Mus musculus [7]) was “Active”, the Activity (Mus musculus [8]) was “inactive” and the Activity (Mus musculus [9]) was “inactive”. It also gave an Activity (Mus musculus [10]) of 33.7, an inhibition in vivo at 100 mg/kg (Mus musculus [11]) of 82% and an Activity (Rattus norvegicus [12]) of 13.2 s. The Activity (Rattus norvegicus [13]) was 18.8 s, the Activity (Rattus norvegicus [14]) was 18.3 s and the Activity (Rattus norvegicus [15]) was 12.9 s. The Activity (Rattus norvegicus [16]) was 8.7 s, the Activity (Rattus norvegicus [17]) was 7.2 s and the Activity (Rattus norvegicus [18]) was 9.2 s. For the same compound, the Activity (Rattus norvegicus [19]) was 12.2 s, the Activity (Rattus norvegicus [20]) was 11.88 s and the Activity (Rattus norvegicus [21]) was 17.9 s. The Activity (Rattus norvegicus [22]) was 12.8 s, the Activity (Rattus norvegicus [23]) was 11.7 s and the Activity (Rattus norvegicus [24]) was 10.9 s. The Activity (Rattus norvegicus [25]) was 4.8 s, the Activity (Rattus norvegicus [26]) was 10.6 s and the Activity (Rattus norvegicus [27]) was 23.2 s. It also gave an Activity (Rattus norvegicus [28]) of 27.6 s, an Activity (Rattus norvegicus [29]) of 18.7 s and an Activity (Rattus norvegicus [30]) of 16.7 s. The Activity (Rattus norvegicus [31]) was 17.3 s, the Activity (Rattus norvegicus [32]) was 14.8 s and the Activity (Rattus norvegicus [33]) was 10.2 s. It also gave an Activity (Rattus norvegicus [34]) of 13.3 s, an Activity (Rattus norvegicus [35]) of 12.1 s and an Activity (Rattus norvegicus [36]) of 14.5 s.
